Assay results reported in ChEMBL document CHEMBL1773055, “A chemotype that inhibits three unrelated pathogenic targets: the botulinum neurotoxin serotype A light chain, P. falciparum malaria, and the Ebola filovirus” (J Med Chem, 2011).
The source made the active and inactive calls. The calls are words filed in the database; no cut-off is given here.

How the values were obtained:
Ebolavirus [1] = experiment: Antiviral activity against Zaire ebolavirus expressing enhanced GFP in Vero 76 cells after 48 hrs by standard Plaque assay; assay type: functional, cell-based; details: Orthoebolavirus
Plasmodium falciparum [2] = experiment: Antimalarial activity against Plasmodium falciparum W2; assay type: functional, organism-based
Plasmodium falciparum [3] = experiment: Antimalarial activity against Plasmodium falciparum C235; assay type: functional, organism-based
[4] = molecular target: Botulinum neurotoxin type A (Clostridium botulinum) (UniProt P0DPI0); experiment: (§1) Inhibition of clostridium botulinum Botulinum neurotoxin type A light chain at 20 uM
Sequence of Botulinum neurotoxin type A (Clostridium botulinum) (P0DPI0 2-448 limits assumed): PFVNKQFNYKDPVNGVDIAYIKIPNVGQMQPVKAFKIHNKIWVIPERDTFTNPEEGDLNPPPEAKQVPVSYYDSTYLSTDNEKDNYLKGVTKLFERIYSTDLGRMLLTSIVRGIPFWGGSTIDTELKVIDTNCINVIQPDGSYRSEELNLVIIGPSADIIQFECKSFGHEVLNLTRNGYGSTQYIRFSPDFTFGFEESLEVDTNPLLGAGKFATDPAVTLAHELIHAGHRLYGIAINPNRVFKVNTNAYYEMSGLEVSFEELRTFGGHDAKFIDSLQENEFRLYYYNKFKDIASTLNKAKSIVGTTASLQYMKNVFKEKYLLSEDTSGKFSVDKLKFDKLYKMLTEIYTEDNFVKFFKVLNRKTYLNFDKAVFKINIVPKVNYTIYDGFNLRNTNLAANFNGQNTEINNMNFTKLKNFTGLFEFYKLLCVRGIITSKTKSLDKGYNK
Summary of the method: (§2)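 Recombinant BoNT/A LC and peptide substrate were incubated in 40 mM HEPES–0.05% Tween pH 7.3 with 0.5 mg/ml BSA and 50 μM excess ZnCl2 at 37°C, with compound at 20 μM. Reactions were quenched with TFA, and substrate hydrolysis was quantified by reverse-phase HPLC peak areas. Percent inhibition was measured in duplicate.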

Ebolavirus [5] = experiment: Antiviral activity against Zaire ebolavirus expressing enhanced GFP in Vero 76 cells at 20 uM after 48 hrs by standard Plaque assay; assay type: functional; details: Orthoebolavirus
Plasmodium falciparum [6] = experiment: Resistance index, ratio of IC50 for Plasmodium falciparum W2 to IC50 for Plasmodium falciparum D6; assay type: functional
Summary of the method: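 P. falciparum clones D6 (CQ/MFQ-susceptible, Sierra I/UNC), W2 (CQ-resistant, MFQ-susceptible, Indochina I) and TM91C235 (CQ- and MFQ-resistant, South-East Asian) were tested in a modified Desjardins in vitro susceptibility screen, giving IC50 and IC90. Resistance index is IC50 of the resistant strain divided by IC50 against D6 (W2/D6, C235/D6).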

Plasmodium falciparum [7] = experiment: Resistance index, ratio of IC50 for Plasmodium falciparum C235 to IC50 for Plasmodium falciparum D6; assay type: functional
Plasmodium falciparum [8] = experiment: Antimalarial activity against Plasmodium falciparum D6; assay type: functional, organism-based
Vero = experiment: Cytotoxicity against african green monkey Vero 76 cells at 20 uM; assay type: cell-based; details: chlorocebus sabaeus
[9] = Selectivity index, ratio of IC90 for […] cells to IC90 for Plasmodium falciparum D6; assay type: toxicity, cell-based
[10] = Selectivity index, ratio of IC50 for […] cells to IC50 for Plasmodium falciparum W2; assay type: toxicity, cell-based; details: read-out: Ratio IC50
Plasmodium berghei = experiment: Antiplasmodial activity against Plasmodium berghei str. ANKA infected in ICR mouse assessed as protection against infection; assay type: functional, organism-based
Summary of the method: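 ICR mice were dosed orally once daily on days -1, 0 (1–3 h before inoculation) and +1, with compound in 0.5% hydroxyethylcellulose/0.1% Tween 80. On day 0 they received 1.0×10^5 P. berghei ANKA sporozoites IV, taken from Anopheles dirus salivary glands. Giemsa thick/thin tail smears were read on days 4–31. Protection meant no parasitemia within 10 days and negative smears through day 31.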

[11] = Selectivity index, ratio of IC90 for […] cells to IC90 for Plasmodium falciparum C235; assay type: toxicity, cell-based
Mus musculus = experiment: Toxicity against ICR mouse at 160 mg/kg, po for 3 consecutive days measured; assay type: organism-based; design: dose 160 mg/kg, route oral; details: in vivo
Summary of the method: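 P. berghei (P-line)-infected outbred ICR mice were given compound orally in 0.5% hydroxyethylcellulose/0.1% Tween 80 daily for 3 days. Toxicity was judged from overt physical or behavioural changes, checked twice daily, plus gross necropsy of all mice.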

[12] = Selectivity index, ratio of IC90 for […] cells to IC90 for Plasmodium falciparum W2; assay type: toxicity, cell-based
Liver microsomes = experiment: Half life in human liver microsomes; assay type: ADME, Microsome
Summary of the method: (§3)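 Compound at 10 μM was incubated with mouse or human liver microsomes (1 mg/mL protein) in 0.1 M sodium phosphate pH 7.4 with an NADPH-regenerating system at 37°C, started by G6PD. Samples were quenched with cold acetonitrile at 0, 10, 30 and 60 min and analysed by LC-MS/MS. Half-life = 0.693/k.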

Liver = experiment: Half life in mouse liver microsomes; assay type: ADME, Microsome; summary of the method: as §3
RAW264.7 = experiment: Cytotoxicity against rat RAW264.7 cells by MTT assay; assay type: cell-based; details: for IC50: Mus musculus, RAW264.7; for IC90: […]
Summary of the method: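 RAW 264.7 cells were seeded at 2.5×10^4 per well about 12 h before dosing. They were exposed to 0.29–48 μg/ml compound for 48 h at 37°C, 5% CO2. Viability was read by MTT reduction, with a DMSO control. Runs were in duplicate, and IC50 came from sigmoidal variable-slope dose-response fits.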

[13] = Selectivity index, ratio of IC50 for […] cells to IC50 for Plasmodium falciparum D6; assay type: toxicity, cell-based; details: read-out: Ratio IC50
[14] = Selectivity index, ratio of IC50 for […] cells to IC50 for Plasmodium falciparum C235; assay type: toxicity, cell-based; details: read-out: Ratio IC50
[15] = Cytotoxicity against human NCI60 cells; assay type: functional
[16] = Inhibition of beta-hematin formation; assay type: functional
[17] = Inhibition of beta-hematin formation assessed as drug-hematin ratio for 50% inhibition by BHIA assay; assay type: functional
[18] = molecular target: Botulinum neurotoxin type A (Clostridium botulinum, UniProt P0DPI0); experiment: as §1; summary of the method: as §2
Sequence of Botulinum neurotoxin type A (P0DPI0 2-448 limits assumed): as above

Row | Compound | IC50 (Plasmodium falciparum [2]) | IC90 (Plasmodium falciparum [2]) | IC50 (Plasmodium falciparum [3]) | IC90 (Plasmodium falciparum [3]) | inhibition [4] | Ratio IC50 (Plasmodium falciparum [6]) | Ratio IC50 (Plasmodium falciparum [7]) | IC50 (Plasmodium falciparum [8]) | IC90 (Plasmodium falciparum [8]) | further results
1 | Cc1cc(NCCCN2CCCCC2)c2ccc3c(ccc4c(NCCCN5CCCCC5)cc(C)nc43)c2n1.Cl | 0.00698 µM | 0.0225 µM | 0.0248 µM | 0.0412 µM | 66.1% | 0.75 | 2.68 | 0.00926 µM | 0.0174 µM | IC50 (Ebolavirus [1]): 5 µM; inhibition at 20 µM (Ebolavirus [5]): 100%; Activity (Vero): < 20%
2 | CCN(CC)CCNc1cc(C)nc2c1ccc1c2ccc2c(NCCN(CC)CC)cc(C)nc21.Cl |  | 0.0101 µM | 0.00332 µM | 0.00379 µM | 55.4% | 0.57 | 0.55 | 0.00601 µM | 0.00901 µM | IC50 (Ebolavirus [1]): 5 µM; selectivity ratio [9]: 1190; selectivity ratio [10]: 2690; Activity (Plasmodium berghei): inactive; selectivity ratio [11]: 2830; Activity (Mus musculus): Non-toxic; selectivity ratio [12]: 1060; t1/2 (Liver microsomes): > 1 h; t1/2 (Liver): > 1 h; IC50 (RAW264.7): 9.35 µM; IC90 (RAW264.7): 10.7 µM; inhibition at 20 µM (Ebolavirus [5]): 97%; selectivity ratio [13]: 1560; selectivity ratio [14]: 282; Activity (Vero): < 20%
3 | Cc1cc(NCCN2CCCCC2)c2ccc3c(ccc4c(NCCN5CCCCC5)cc(C)nc43)c2n1.Cl | 0.0055 µM | 0.0154 µM | 0.0106 µM | 0.0149 µM | 63.4% | 0.62 | 1.2 | 0.00879 µM | 0.0132 µM | 
4 | Cc1cc(NCCN2CCOCC2)c2ccc3c(ccc4c(NCCN5CCOCC5)cc(C)nc43)c2n1.Cl | 0.00612 µM | 0.0115 µM | 0.00984 µM | 0.0165 µM | 39% | 1.03 | 1.66 | 0.00593 µM | 0.0126 µM | selectivity ratio [9]: 2370; inhibition (INH) [15]: 91%; selectivity ratio [10]: 1660; selectivity ratio [11]: 1820; selectivity ratio [12]: 2600; t1/2 (Liver microsomes): > 1 h; t1/2 (Liver): > 1 h; IC50 (RAW264.7): 10.2 µM; IC90 (RAW264.7): 29.9 µM; inhibition at 20 µM (Ebolavirus [5]): 53%; selectivity ratio [13]: 1720; inhibition [16]: Dose-dependent effect; selectivity ratio [14]: 1030; IC50 [17]: 0.473 equiv
5 | Cc1cc(NCCCN)c2ccc3c(ccc4c(NCCCN)cc(C)nc43)c2n1.Cl | 1.7 µM | 3.26 µM | 2.03 µM | 3.05 µM | 70% | 2.4 | 2.87 | 0.708 µM | 1.01 µM | 
6 | Cc1cc(NCCCN(C)C)c2ccc3c(ccc4c(NCCCN(C)C)cc(C)nc43)c2n1.Cl | 0.353 µM | 0.709 µM | 0.0548 µM | 0.699 µM | 68.9% | 3.41 | 0.53 | 0.103 µM | 0.21 µM | 
7 | C[C@@H]1CC[C@H]2[C@@H](C)C(=O)O[C@@H]3O[C@@]4(C)CC[C@@H]1[C@]32OO4 [ARTEMISININ] | 0.0067 µM | 0.0115 µM | 0.013 µM | 0.0174 µM |  |  |  | 0.009 µM | 0.0128 µM | 
8 | Cc1cc(NCCCN2CCCC2)c2ccc3c(ccc4c(NCCCN5CCCC5)cc(C)nc43)c2n1.Cl | 0.00775 µM | 0.0254 µM | 0.0343 µM | 0.0952 µM | 73.5% | 0.52 | 2.31 | 0.0148 µM | 0.0394 µM | 
9 | Cc1cc(NCCN)c2ccc3c(ccc4c(NCCN)cc(C)nc43)c2n1.Cl | 0.871 µM | 1.79 µM | 1.02 µM | 1.76 µM | 62.7% | 3.22 | 3.78 | 0.27 µM | 0.355 µM | Ki [18]: 8.7 µM
10 | Cc1cc(NCCN(C)C)c2ccc3c(ccc4c(NCCN(C)C)cc(C)nc43)c2n1.Cl | 0.00919 µM | 0.0312 µM | 0.0153 µM | 0.026 µM | 57% | 0.59 | 0.98 |  | 0.0208 µM | 
11 | CCN(CC)CCCC(C)Nc1ccnc2cc(Cl)ccc12 (configuration not stated) [CHLOROQUINE] |  | 0.698 µM |  | 0.373 µM |  |  |  |  | 0.0161 µM | 
12 | CCN(CC)CCCNc1cc(C)nc2c1ccc1c2ccc2c(NCCCN(CC)CC)cc(C)nc21.Cl | 0.00865 µM | 0.0467 µM | 0.0665 µM | 0.286 µM | 64.7% | 0.29 | 2.22 | 0.03 µM | 0.0495 µM | 
13 | Cc1cc(NCCN2CCCC2)c2ccc3c(ccc4c(NCCN5CCCC5)cc(C)nc43)c2n1.Cl | 0.00811 µM | 0.028 µM | 0.0259 µM | 0.0403 µM | 60.3% | 0.48 | 1.54 | 0.0168 µM | 0.0323 µM | inhibition [16]: Dose-dependent effect; IC50 [17]: 0.401 equiv
14 | Cc1cc(NCCCCN)c2ccc3c(ccc4c(NCCCCN)cc(C)nc43)c2n1 |  |  |  |  | 72.2% |  |  |  |  | 
15 | Cc1cc(NCCCN2CCOCC2)c2ccc3c(ccc4c(NCCCN5CCOCC5)cc(C)nc43)c2n1.Cl | 0.002 µM | 0.00638 µM | 0.00805 µM | 0.0174 µM | 55.6% | 0.38 | 1.54 | 0.00523 µM | 0.00847 µM | IC50 (Ebolavirus [1]): 2.5 µM; selectivity ratio [9]: 1300; inhibition (INH) [15]: 92%; selectivity ratio [10]: 3740; selectivity ratio [11]: 635; selectivity ratio [12]: 1730; t1/2 (Liver microsomes): 0.667 h; t1/2 (Liver): > 1 h; IC50 (RAW264.7): 7.48 µM; IC90 (RAW264.7): 11 µM; inhibition at 20 µM (Ebolavirus [5]): 96%; selectivity ratio [13]: 1430; inhibition [16]: Dose-dependent effect; selectivity ratio [14]: 929; IC50 [17]: 0.52 equiv; Activity (Vero): < 20%
